Laboratory results taken from ChEMBL document CHEMBL4342509, “New 8-Nitroquinolinone Derivative Displaying Submicromolar in Vitro Activities against Both Trypanosoma brucei and cruzi” (ACS Med Chem Lett, 2020).

How the values were obtained:
[1] = test system: Trypanosoma brucei brucei; test: Antitrypanosomal activity against blood stream form of Trypanosoma brucei brucei S427 trypomastigotes overexpressing NTR assessed as inhibition of parasite growth; assay type: functional, organism-based
[2] = test system: Trypanosoma brucei brucei; test: Antitrypanosomal activity against bloodstream form of wild type Trypanosoma brucei brucei S427 trypomastigotes assessed as inhibition of parasite growth; assay type: functional, organism-based
Trypanosoma cruzi = test: Antitrypanosomal activity against Trypanosoma cruzi CL Brener amastigotes infected in African green monkey Vero cells assessed as reduction in parasite growth incubated for 120 hrs at 24 hrs post-infection and measured on day 6 post-infection by hemocytometer based light microscopy; assay type: functional, organism-based
In short: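 Compounds, 2–4-fold serial dilutions over 0,1–25 µM final, applied for 120 h at 37°C. On day 6, released trypomastigotes pooled, centrifuged and counted by haemocytometer. EC50 by nonlinear regression; two experiments, triplicate wells.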

[3] = Toxicity in Swiss mouse assessed as apathy occurence at 50 mg/kg, po administered once daily for 5 days measured for 1 hr; assay type: organism-based; conditions: in vivo
[4] = Selectivity index, ratio of CC50 for human HepG2 cells to EC50 for Trypanosoma brucei brucei trypomastigotes AnTat 1.9; assay type: toxicity; conditions: read-out: Ratio CC50/EC50
[5] = Electrochemical behavior of the compound assessed as redox potential corrected toward normal hydrogen electrode by cyclic voltammetry
Leishmania donovani [6] = test: Antileishmanial activity against wild type Leishmania donovani BOB (MHOM/SD/62/1S-CL2D) promastigotes assessed as inhibition of parasite growth incubated for 72 hrs by resazurin dye based assay; assay type: functional, organism-based
In short: (§1)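 LdBOB promastigotes grown at 26 °C in modified M199; NTR1- or NTR2-overexpressing lines kept under nourseothricin (100 µg/mL). Triplicate cultures seeded at 5×10^4 parasites/mL with drug for 72 h; 50 µM resazurin added, fluorescence (ex 528/em 590 nm) read after a further 4 h.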

[7] = Toxicity in Swiss mouse assessed as lesions on heart at 25 mg/kg, po administered once daily for 5 days; assay type: organism-based; conditions: in vivo, 120 h
HepG2 [8] = test: Genotoxicity in human HepG2 cells assessed as induction of DNA damage at 1 to 10 uM incubated for 2 to 72 hrs by alkaline comet assay; assay type: toxicity, cell-based; conditions: hepg2, 10 µM
In short: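 Cells embedded in 0.7% low-melting agarose on film. Alkaline electrophoresis at pH >13, 24 min at 0.8 V/cm, then neutralised, ethanol-fixed and SYBR Gold stained. % tail DNA is the median of 100 cells (two deposits); 1 mM MMS positive control; three independent experiments.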

[9] = Toxicity in Swiss mouse assessed as lesions on brain at 25 mg/kg, po administered once daily for 5 days; assay type: organism-based; conditions: in vivo, 120 h
[10] = test system: Trypanosoma brucei brucei; test: Selectivity index, ratio of EC50 for bloodstream form of wild type Trypanosoma brucei brucei S427 trypomastigotes to EC50 for blood stream form of Trypanosoma brucei brucei S427 trypomastigotes overexpressing NTR; assay type: functional
Leishmania donovani [11] = test: Antileishmanial activity against Leishmania donovani BOB (MHOM/SD/62/1S-CL2D) promastigotes overexpressing NTR2 assessed as inhibition of parasite growth incubated for 72 hrs by resazurin dye based assay; assay type: functional, organism-based; in short: as §1
[12] = Permeability of the compound in pH 7.4 Prisma HT buffer at 100 uM incubated for 4 hrs by PAMPA-BBB assay method; assay type: ADME; conditions: read-out: permeability
[13] = Thermodynamic solubility of the compound in phosphate buffer at pH 7.4 by shake flask method; assay type: physicochemical
In short: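 Shake-flask test, miniaturised: 10 µL of a 50 mM stock in 990 µL phosphate buffer pH 7.4 (ionic strength 50 mM), n=4. Shaken 24 h at room temperature, then centrifuged 12,225 × g for 5 min. Supernatant mixed 1:1 with acetonitrile and read by UV spectrophotometry at compound λmax. Quantified against a three-point calibration (0, 25, 50 µM).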

Leishmania infantum = test: Antileishmanial activity against Leishmania infantum MHOM/MA/67/ITMAP-263 axenic amastigotes expressing luciferase plasmid assessed as reduction in parasite viability incubated for 48 hrs by Steady Glow reagent based luminescence assay; assay type: functional, organism-based; conditions: MHOM/MA/67/ITMAP-263, 48 h
[14] = Toxicity in Swiss mouse assessed as lesions on lung at 25 mg/kg, po administered once daily for 5 days; assay type: organism-based; conditions: in vivo, 120 h
[15] = Toxicity in Swiss mouse assessed as lesions on liver at 25 mg/kg, po administered once daily for 5 days; assay type: organism-based; conditions: in vivo, 120 h
Leishmania donovani [16] = test: Selectivity index, ratio of EC50 for wild type Leishmania donovani BOB (MHOM/SD/62/1S-CL2D) promastigotes to EC50 for Leishmania donovani BOB (MHOM/SD/62/1S-CL2D) promastigotes overexpressing NTR1; assay type: functional
HepG2 [17] = test: (§2) Cytotoxicity against human HepG2 cells assessed as reduction in cell viability incubated for 72 hrs by MTT assay; assay type: cell-based; conditions: hepg2, 72 h
[18] = Microsomal stability in CD-1 mouse liver microsomes in presence of NADP measured up to 40 mins by LC-MS analysis; assay type: ADME, Microsome
In short: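 Compound incubated in duplicate with female CD-1 mouse microsomes at 37°C in 50 mM phosphate pH 7.4. Cofactors: 5 mM MgCl₂, 1 mM NADP, 0.4 U/mL G6PDH and 5 mM glucose-6-phosphate. […] Propranolol reference.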

[19] = Toxicity in orally dosed Swiss mouse administered once daily for 5 days; assay type: organism-based; conditions: in vivo, po
Plasma proteins = test: Plasma protein binding incubated for 4 hrs by LCMS analysis
[20] = Toxicity in Swiss mouse assessed as lesions on kidney at 25 mg/kg, po administered once daily for 5 days; assay type: organism-based; conditions: in vivo, 120 h
[21] = test system: Trypanosoma brucei brucei; test: Antitrypanosomal activity against Trypanosoma brucei brucei AnTat 1.9 trypomastigotes assessed as reduction in parasite viability incubated for 69 hrs by Alamar Blue dye based assay; assay type: functional, organism-based; conditions: AnTat 1.9, 69 h
In short: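 Bloodstream AnTat 1.9 parasites grown at 37°C, 5% CO₂ in MEM with Earle's salts (Baltz-type) plus 0.5 mM mercaptoethanol, 1.5 mM L-cysteine, 0.05 mM bathocuproine sulfate and 20% heat-inactivated horse serum. EC50 from nonlinear regression, three independent experiments in duplicate.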

[22] = Half life in Swiss mouse at 25 mg/Kg, po measured up to 24 hrs by LCMS analysis; assay type: ADME, organism-based; conditions: in vivo
In short: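 Female Swiss mice, 8 weeks old, n=4, given a suspension by oral gavage at 25 mg/kg. Tail blood (100 µL, heparin) drawn at 0.5, 1, 3, 6, 9, 12 and 24 h. Samples extracted with ACN containing megalol internal standard plus QuEChERS salts. Analysed by LC-MS/MS (C8 column, negative ESI, MRM); calibration 10–1,000 ng/ml, LLOQ 10 ng/ml.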

Leishmania donovani [23] = test: Antileishmanial activity against Leishmania donovani BOB (MHOM/SD/62/1S-CL2D) promastigotes overexpressing NTR1 assessed as inhibition of parasite growth incubated for 72 hrs by resazurin dye based assay; assay type: functional, organism-based; in short: as §1
[24] = as §2; assay type: cell-based; conditions: HepG2 cells

Compound	EC50 [1]	EC50 [2]	selectivity ratio [4]	Activity [5]	EC50 (Leishmania infantum)	CC50 (HepG2 [17])	EC50 [21]	other results
CC1CS(=O)(=O)CCN1/N=C/c1ccc([N+](=O)[O-])o1 (stereo unspecified) [NIFURTIMOX]	600 nM	1.9 µM	–	–	–	–	–	–
O=c1[nH]c2c([N+](=O)[O-])cc(Br)cc2cc1Cl	20 nM	0.3 µM	1510	-0.37 V	6.7 µM	18.1 µM	12 nM	EC50 (Trypanosoma cruzi): 500 nM; Activity [3]: Toxic; EC50 (Leishmania donovani [6]): 4.7 µM; Activity [7]: Non-Toxic; Activity (HepG2 [8]): Non-Toxic; Activity [9]: Non-Toxic; Ratio EC50 [10]: 15; EC50 (Leishmania donovani [11]): 2.9 µM; Papp at 4 h, 100 µM [12]: 40.5 ×10⁻⁶ cm/s; Therm_solubility [13]: 21.7 µM; Activity [14]: Non-Toxic; Activity [15]: Non-Toxic; Ratio EC50 (Leishmania donovani [16]): 16; t1/2 [18]: > 40 min; NOAEL at 120 h [19]: 25 mg/kg; Activity (Plasma proteins): 99%; Activity [20]: Non-Toxic; t1/2 [22]: 2.9 h; EC50 (Leishmania donovani [23]): 300 nM
NCCCC(N)(C(=O)O)C(F)F (stereo unspecified) [EFLORNITHINE]	–	–	–	–	–	> 100 µM	13300 nM	–
O=c1[nH]c2c([N+](=O)[O-])cccc2cc1Cl	–	–	71	-0.47 V	16 µM	–	1200 nM	–
O=c1[nH]c2c([N+](=O)[O-])cc(Br)cc2cc1Br	–	–	332	-0.37 V	6.5 µM	16.6 µM	50 nM	–
O=c1[nH]c2c([N+](=O)[O-])cc(C#CCO)cc2cc1Cl	–	–	31	–	8.9 µM	30.9 µM	1000 nM	–
O=c1ccc2cc(C(F)(F)F)ccc2[nH]1	–	–	–	–	> 100 µM	> 100 µM	> 50000 nM	–
O=c1[nH]c2c([N+](=O)[O-])cc(C(F)(F)F)cc2cc1Br	900 nM	6.7 µM	206	-0.36 V	3.9 µM	41.3 µM	200 nM	EC50 (Leishmania donovani [6]): 4.1 µM; Ratio EC50 [10]: 7; EC50 (Leishmania donovani [11]): 4.9 µM; Papp at 4 h, 100 µM [12]: 45 ×10⁻⁶ cm/s; Ratio EC50 (Leishmania donovani [16]): 3.5; t1/2 [18]: > 40 min; Activity (Plasma proteins): 99.4%; EC50 (Leishmania donovani [23]): 1200 nM
O=c1ccc2cc(C(F)(F)F)cc([N+](=O)[O-])c2[nH]1	–	–	24	-0.39 V	18.5 µM	41.3 µM	1700 nM	–
COc1ccc2cc(C(F)(F)F)cc([N+](=O)[O-])c2n1	–	–	> 5	-0.75 V	> 100 µM	> 100 µM	20900 nM	–
O=C(O)c1ccc(-c2cc3cccc([N+](=O)[O-])c3[nH]c2=O)cc1	4200 nM	5.4 µM	80	-0.56 V	> 100 µM	–	1500 nM	CC50 at 72 h [24]: 120 µM
O=c1[nH]c2c([N+](=O)[O-])cc(C#CCCCO)cc2cc1Cl	–	–	38	–	10.1 µM	32.7 µM	850 nM	–
Nc1cc(C(F)(F)F)cc2cc(Br)c(=O)[nH]c12	–	–	> 11	–	> 100 µM	> 100 µM	8700 nM	–
